FXN GAA850 act – activators of GAA850 frataxin (FXN) promoter; HEK293 lucGAA850 FXN promoter luciferase reporter, 24 h; percent of 10 µM SAHA response; activation, % at 6 µM; 0.56% of 360,000 active; AID 540364;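 active means activation above the average of all compounds screened plus 3 SD, cutoff fixed separately per campaign, cut at about 7.5% in these data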;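 further: 0% = DMSO wells and 100% = 10 µM SAHA wells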
AHR act – human AHR activation; AID 2796; activation, % at 5 µM; 2.5% of 320,000 active; AHR-responsive luciferase reporter cells, luminescence; in the data active means activation above about 47%;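 further: 0% = vehicle wells and 100% = reference agonist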
Target sequence (P35869 whole entry, looked up): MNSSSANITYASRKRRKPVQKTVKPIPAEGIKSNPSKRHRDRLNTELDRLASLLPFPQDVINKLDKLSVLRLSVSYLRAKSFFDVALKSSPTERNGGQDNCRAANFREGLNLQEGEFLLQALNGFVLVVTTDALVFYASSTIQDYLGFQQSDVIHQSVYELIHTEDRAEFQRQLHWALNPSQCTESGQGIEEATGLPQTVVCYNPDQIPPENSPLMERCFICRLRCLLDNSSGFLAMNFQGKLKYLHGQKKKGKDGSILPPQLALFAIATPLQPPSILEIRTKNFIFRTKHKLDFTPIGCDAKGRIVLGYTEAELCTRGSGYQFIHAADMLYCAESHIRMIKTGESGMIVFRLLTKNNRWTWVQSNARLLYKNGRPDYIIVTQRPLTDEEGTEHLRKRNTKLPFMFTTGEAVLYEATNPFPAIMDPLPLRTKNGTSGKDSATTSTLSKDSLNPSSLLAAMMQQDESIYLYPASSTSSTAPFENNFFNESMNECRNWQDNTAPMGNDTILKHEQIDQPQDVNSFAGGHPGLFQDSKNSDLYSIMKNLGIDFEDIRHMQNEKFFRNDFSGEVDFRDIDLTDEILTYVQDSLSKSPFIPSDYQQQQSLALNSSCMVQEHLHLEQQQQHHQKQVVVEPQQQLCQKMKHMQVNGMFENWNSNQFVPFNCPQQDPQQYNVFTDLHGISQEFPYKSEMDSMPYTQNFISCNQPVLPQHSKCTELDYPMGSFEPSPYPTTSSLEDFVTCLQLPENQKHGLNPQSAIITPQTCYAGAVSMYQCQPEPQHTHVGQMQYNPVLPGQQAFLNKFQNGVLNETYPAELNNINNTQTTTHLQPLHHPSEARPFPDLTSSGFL
JMJD2C inh – inhibitors of human GASC-1 (JMJD2C) demethylase; inhibition, % at 2.35 µM; 0.069% of 330,000 active; AID 2099; GST-JMJD2C(1-420) H3K9me3 demethylation, DELFIA europium;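 active means more than half of a compound's replicate wells show inhibition beyond 50%, single wells judged on their own value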;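 further: signal counts dimethyl H3K9 product captured on neutravidin plate; 0% = median of DMSO wells and 100% = 0.3 times that DMSO median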
SR-BI DiI-HDL act – SR-BI HDL lipid transfer activation | CHO ldlA[mSR-BI] cells, DiI-HDL uptake fluorescence, 3 h; 100 = double the neutral-control signal | activation, % at 12.5 µM | 0.096% of 320,000 active | AID 504775;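 active means mean replicate activation of at least 60% and every replicate at or above 60%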;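 further: 0% = median plate neutral-control signal and 100% = twice that signal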
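material = CHO ldlA[mSR-BI] cells | medium = Ham's F12 with 0.5% BSA, HEPES 25 mM, pH 7.4 | reagent = fluorescent DiI-HDL, 10 µg/mL final | compound dosing = single-point compound dose | incubation = 3 h, 37 °C | measured by = bottom-read fluorescence, 550/595 nm | measure = HDL uptake via cellular fluorescence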
SR-BI DiI inh – inhibitors of mouse SR-BI mediated HDL lipid uptake; AID 488896; inhibition, % at 12.5 µM; ldlA[mSR-BI] CHO cells, DiI-HDL uptake fluorescence, 3 h; 0.96% of 320,000 active;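 active means mean replicate inhibition of at least 70% and a set share of replicates each scoring 70 or more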;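 further: 0% = median of neutral control wells and 100% = median of positive control wells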
Numbers without * were called inactive; x = no result given. This is a sample that favours compounds with a hit; in the whole collection about 3.7% have one here.

SMILES	FXN GAA850 act	AHR act	JMJD2C inh	SR-BI DiI-HDL act	SR-BI DiI inh
CCN(C[C@H]1N[C@@](C)(C(=O)OC)[C@H]2C(=O)N(Cc3ccccc3)C(=O)[C@@H]12)S(=O)(=O)c1ccc(C)cc1	5	-1	x	18	-18
CC(C)c1ccc(-n2cnn(-c3ncccc3[N+](=O)[O-])c2=O)cc1	1	51*	-5	-4	4
N/C(=N\N=C\c1ccco1)SC1CC(=O)N(c2ccccc2)C1=O (stereo not drawn)	0	1	12	-14	14
Cc1cc(=O)[nH]c(SCC(=O)Nc2c(C)n(C)n(-c3ccccc3)c2=O)c1C#N	2	-1	2	10	-10
C=CCOC(=O)C1=C(C)NC(SCC)=C(C#N)C1c1ccc(Cl)cc1 (stereo not drawn)	-7	3	-5	-83	83*
Cc1cc(Nc2ncc(Cl)cc2Cl)n(-c2ccccc2C)n1	2	2	-1	8	-8
O=C(Nc1ccc(F)c(Cl)c1)c1ccc2nc([C@@H]3O[C@H](CO)[C@H](O)[C@H](O)[C@H]3O)[nH]c2c1	0	x	x	x	x
Cc1ccc(NC(=O)c2cc(-c3ccc(C)o3)nc3ccccc23)cc1	7	57*	-10	-12	12
CCn1c2ccccc2c2cc(NC(=O)c3cc(OC)cc(OC)c3)ccc21	-1	45	3	-77	77*
Cc1ccnc(NC(=O)CNC(=O)c2sc3ccccc3c2Cl)c1	1	2	1	12	-12
O=S(=O)(c1cccc(COc2ccc(Cl)cc2Cl)c1)N1CCOCC1	2	29	20	-72	72*
CC(=O)c1cccc(NC(=O)COC(=O)c2n[nH]c3ccccc23)c1	-1	3	5	-5	5
COc1ccccc1OCCN(C#N)c1nc(N(C)C)nc(N(C)C)n1	1	13	-13	-17	17
COC(=O)c1ccccc1NC(=O)c1c(Br)cnn1C	0	3	1	-43	43
COc1ccc(OC)c(NC(=O)C(=O)N/N=C/c2ccccc2[N+](=O)[O-])c1	2	22	26	-81	81*
COc1cc(SC)ccc1C(=O)Nc1ccc2c(c1)CCC2	5	41	6	-16	16
CCOC(=O)c1[nH]c2ccc(F)cc2c1NC(=O)c1cc(OC)c(OC)c(OC)c1	-2	3	9	-71	71*
Nc1ccc2oc(-c3cccc4ccccc34)nc2c1	-14	53*	-9	x	36
C/C(=N/Nc1ccc(C(=O)O)cc1)c1ccc2c(c1)Nc1ccccc1S2	3	x	x	-11	11
Cc1cc(NC(=O)COc2ccc3ccccc3c2Br)no1	4	11	4	6	-6
COc1ccc(-c2oc3ccccc3c2C#CC(C)(C)O)cc1	0	-5	1	-79	79*
NNC(=O)c1sc(-c2ccccc2)cc1N	2	66*	-8	-58	58
CCCn1nnc(NC(=S)NC(=O)c2ccccc2OC)n1	2	57*	3	18	-18
Cc1ccc2c(C(=O)CN3CCN(C4CCCCC4)CC3)c(C)[nH]c2c1	1	19	6	-10	10
O=C1COc2ccc(-c3csc(NCC4CCCO4)n3)cc2N1 (stereo not drawn)	1	77*	-4	-28	28
SMILES	FXN GAA850 act	AHR act	JMJD2C inh	SR-BI DiI-HDL act	SR-BI DiI inh
COc1cc(/C=N/N2CCN(C3c4ccccc4-c4ccccc43)CC2)ccc1O	0	4	-3	-56	56
NC(=O)c1c(NC(=O)c2ccc(F)cc2Cl)sc2c1CCC2	5	56*	-27	-34	34
Cc1cc(-c2ccccc2)nc(N/N=C/c2ccccc2F)n1	4	68*	1	-61	61
CN(c1cccc(NC(=O)Nc2cccc(Cl)c2)c1)S(C)(=O)=O	-2	77*	-11	-21	21
O=C(N/N=C/c1cc(Cl)ccc1O)c1ccccc1Br	0	12	5	-78	78*
Cc1nnc(N/N=C/c2c(Cl)cccc2Cl)n1N	0	12	38	-5	5
Cc1cccn2c(=O)c3cc(C(=O)NC4CCCC4)c(=N)n(CC4CCCO4)c3nc12 (stereo not drawn)	2	55*	0	x	x
Cc1ccc(NC(=O)c2ccco2)c(NC(=O)c2ccccc2)c1	0	28	1	x	x
CCN(CC)c1nc(SCCOC(=O)Nc2ccccc2)nc(N(CC)CC)n1	4	1	-3	-87	87*
CCOc1ccccc1NC(=O)c1ccc(OCC(=O)N2CCOCC2)c(OC)c1	-1	-3	-10	-31	31
COc1ccc(C)cc1NC(=O)Nc1ccc2c(c1)CCC2	0	77*	12	-49	49
COc1ccc(CCNc2c([N+](=O)[O-])ncn2C)cc1OC	-1	0	1	40	-40
CCN(CC)S(=O)(=O)c1ccc(C(=O)NC(C)(C)C)cc1	0	2	-4	-30	30
COc1cc(C(=O)Nc2ccc3c(c2)OCO3)c([N+](=O)[O-])cc1OC	2	59*	2	-2	2
COc1ccccc1NC(=O)Nc1nc(CC(=O)Nc2ccc(N(C)C)cc2)cs1	3	21	-2	-91	91*
Cc1cccc(Nc2nc3c(s2)CCCC3)c1	7	10	1	-13	13
COc1ccc(Cc2nc3ccccc3c(=O)n2N)cc1OC	-1	1	-11	4	-4
O=C(NCc1ccccc1)c1c[nH]c2cc3c(cc2c1=O)OCCO3	3	77*	8	-3	3
COc1ccc(Cl)cc1NC(=S)Nc1ccccc1C	4	1	-26	-9	9
Cc1cc(C)nc(NS(=O)(=O)c2ccc(NC(=O)c3ccccc3Br)cc2)n1	0	x	x	x	x
Cc1ccc2nc(N/N=C/c3ccccc3F)nc(-c3ccccc3)c2c1	1	13	2	-54	54
CSc1ncc(CN2CCc3c([nH]c4ccccc34)C2C(C)(C)C)cn1 (stereo not drawn)	2	13	8	0	0
O=C(Nc1ccccc1O)c1ccccc1O	2	131*	-7	-2	2
COc1ccc(NC(=O)Nc2nnc(-c3ccco3)s2)cc1	5	64*	0	x	x
CCOC(=O)Nc1sc2nc(C)cc(C)c2c1-n1cccc1	0	70*	-6	-39	39
O=C(NNC(=O)c1ccccc1O)c1ccc(-c2ccc([N+](=O)[O-])cc2)o1	2	25	-1	-121	121*
C=CCOc1ccc(/C=N/Nc2ccccn2)cc1OC	7	55*	5	-43	43
CSc1nc(C)c(C(=O)C[n+]2ccccc2)cc1C#N	2	8	9	4	-4
Cc1ccc(Nc2nc(/N=C/NO)n[nH]2)cc1C	1	12	-4	13	-13
